In ChEMBL document CHEMBL1157775, “Novel hexahydropyrrolo[3,4-c]pyrrole CCR5 antagonists” (Bioorg Med Chem Lett, 2010):

Legend:
[1] = Permeability from apical to basolateral side of human Caco-2 cells after 21 days; format: ADME, cell-based; conditions: read-out: permeability
[2] = target: C-C chemokine receptor type 5 (Homo sapiens, UniProt P51681); assay: Binding affinity at CCR5 receptor by radiolabeled RANTES binding assay
[3] = Oral bioavailability in rat at 10 mg/kg; format: ADME, organism-based; conditions: in vivo
Summary of the method: (§1)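 Rat PK. Single IV dose of 1 mg/kg and oral dose of 10 mg/kg. Oral AUC (ng·h/mL) and %F were derived from the PO arm. Clearance (mL/min/kg) was taken from the IV arm.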

[4] = Intrinsic clearance in human liver microsomes assessed per mg of protein; format: ADME, Microsome
Summary of the method: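 Human liver microsomes. Intrinsic clearance is expressed as µl/min/mg protein.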

[5] = Clearance in rat at 1 mg/kg, iv; format: ADME, organism-based; set-up: dose 1 mg/kg, route intravenous; conditions: in vivo; summary of the method: as §1
[6] = AUC in rat at 10 mg/kg, po; format: ADME, organism-based; set-up: dose 10 mg/kg, route oral; conditions: plasma; summary of the method: as §1
[7] = Intrinsic clearance in rat liver microsomes assessed per mg of protein; format: ADME, Microsome
Summary of the method: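 Rat liver microsomes. Intrinsic clearance is expressed per mg protein. Values ≥90 µl/min were taken as high clearance.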

[8] = tested on: Caco-2; assay: Efflux ratio of permeability from basolateral to apical over apical to basolateral side in human Caco-2 cells after 21 days; conditions: caco-2, 504 h
[9] = tested on: Human immunodeficiency virus 1; assay: Antiviral activity against HIV1 NL4-3 infected in human JC53-BL cells assessed as luciferase activity after 3 days post infection; format: functional, organism-based; conditions: Human immunodeficiency virus 1, NL4-3, JC53BL, 72 h
Summary of the method: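 Pseudotyped virus in culture supernatant was harvested after 2 days. It was used to infect JC53-BL reporter cells. Luciferase reporter activity was read 3 days post-infection. IC50 in nM is reported as the mean of two experiments.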

[10] = AUC in dog at 10 mg/kg, po; format: ADME, organism-based, Canis lupus familiaris; set-up: dose 10 mg/kg, route oral; conditions: plasma
Summary of the method: (§2)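 Dog PK. Single IV dose of 1 mg/kg, then an oral dose of 10 mg/kg; one case used 1 mg/kg both IV and PO. AUC and %F were determined after the oral dose. Clearance (ml/min/kg) was determined from the IV dose.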

[11] = Intrinsic clearance in dog liver microsomes assessed per mg of protein; format: ADME, Canis lupus familiaris, Microsome
[12] = Oral bioavailability in dog at 10 mg/kg; format: ADME, organism-based, Canis lupus familiaris; conditions: in vivo; summary of the method: as §2
[13] = Clearance in dog at 1 mg/kg, iv; format: ADME, organism-based, Canis lupus familiaris; set-up: dose 1 mg/kg, route intravenous; conditions: in vivo; summary of the method: as §2

C-C chemokine receptor type 5, sequence (P51681 whole entry): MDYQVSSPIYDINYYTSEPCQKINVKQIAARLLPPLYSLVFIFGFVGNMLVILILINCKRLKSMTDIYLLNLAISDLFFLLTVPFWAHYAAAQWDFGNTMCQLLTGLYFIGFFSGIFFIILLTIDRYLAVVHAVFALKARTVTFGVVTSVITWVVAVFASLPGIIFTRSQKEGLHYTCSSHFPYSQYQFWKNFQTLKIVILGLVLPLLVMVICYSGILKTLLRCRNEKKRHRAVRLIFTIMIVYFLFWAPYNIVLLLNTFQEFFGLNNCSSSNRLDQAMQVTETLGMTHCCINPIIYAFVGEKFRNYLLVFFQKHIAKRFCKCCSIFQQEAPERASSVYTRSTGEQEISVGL

| SMILES | IC50 [2] [nM] | microsomal CLint [4] [µL/min/mg] | microsomal CLint [7] [µL/min/mg] | IC50 [9] [nM] | other results |
| --- | --- | --- | --- | --- | --- |
| Cc1ncnc(C)c1C(=O)N1C[C@H]2CN(CC[C@H](NC(=O)C3CCCC3)c3ccccc3)C[C@H]2C1 | 14 | 35 | 51 | – | Papp A→B [1]: 1.3 ×10⁻⁶ cm/s; bioavailability [3]: 17%; clearance [5]: 131 mL/min/kg; AUC [6]: 309 ng·h/mL |
| Cc1ncnc(C)c1C(=O)N1C[C@H]2CN(CC[C@H](NC(=O)CC3CC(F)(F)C3)c3ccccc3)C[C@H]2C1 | 20 | 60 | 61 | 3 | – |
| Cc1cc(C#N)nc(C)c1C(=O)N1C[C@H]2CN(CC[C@H](NC(=O)C3CCCC3)c3ccccc3)C[C@H]2C1 | 12 | 227 | 144 | – | Papp A→B [1]: 3 ×10⁻⁶ cm/s |
| CC(=O)N1C[C@H]2CN(CC[C@H](NC(=O)C3CCCC3)c3ccccc3)C[C@H]2C1 | 465 | – | – | > 1000 | – |
| Cc1noc(C)c1C(=O)N1C[C@H]2CN(CC[C@H](NC(=O)C3CCCC3)c3ccccc3)C[C@H]2C1 | 19 | – | – | 545 | – |
| Cc1ncnc(C)c1C(=O)N1C[C@H]2CN(CC[C@H](NC(=O)CC3CCC(F)(F)CC3)c3ccccc3)C[C@H]2C1 | 27 | 83 | 46 | 6 | AUC [10]: 4210 ng·h/mL; bioavailability [3]: 15%; clearance [5]: 99 mL/min/kg; microsomal CLint [11]: 30 µL/min/mg; bioavailability [12]: 103%; AUC [6]: 215 ng·h/mL; clearance [13]: 44 mL/min/kg |
| Cc1ncnc(C)c1C(=O)N1C[C@H]2CN(CC[C@H](NC(=O)CC3CCC(F)(F)CC3)c3cccc(F)c3)C[C@H]2C1 | 12 | 113 | 24 | 1.1 | – |
| Cc1ncnc(C)c1C(=O)N1C[C@H]2CN(CC[C@H](NC(=O)CC3CC(F)(F)C3)c3cc(F)cc(F)c3)C[C@H]2C1 | 30 | 45 | – | 41 | – |
| Cc1ncnc(C)c1C(=O)N1C[C@H]2CN(CC[C@H](NC(=O)CC3CC(F)(F)C3)c3cccc(C#N)c3)C[C@H]2C1 | 34 | 30 | 31 | 203 | – |
| CCO/N=C(\c1ccc(Br)cc1)C1CCN(C2(C)CCN(C(=O)c3c(C)cccc3C)CC2)CC1 | 6 | – | – | 4 | – |
| Cc1nnc(C(C)C)n1[C@H]1C[C@H]2CC[C@@H](C1)N2CC[C@H](NC(=O)C1CCC(F)(F)CC1)c1ccccc1 [MARAVIROC] | – | – | – | 3 | – |

More lines, main results first:

| IC50 [2] [nM] | microsomal CLint [4] [µL/min/mg] | microsomal CLint [7] [µL/min/mg] | IC50 [9] [nM] | SMILES | other results |
| --- | --- | --- | --- | --- | --- |
| 30 | 25 | 25 | 6 | Cc1cc(=O)[nH]c(C)c1C(=O)N1C[C@H]2CN(CC[C@H](NC(=O)C3CCCC3)c3ccccc3)C[C@H]2C1 | Papp A→B [1]: 0.5 ×10⁻⁶ cm/s; Ratio [8]: 5 |
| 9 | 264 | – | 3 | Cc1cccc(Cl)c1C(=O)N1C[C@H]2CN(CC[C@H](NC(=O)C3CCCC3)c3ccccc3)C[C@H]2C1 | – |
| 6 | 256 | 322 | 7 | Cc1cccc(C)c1C(=O)N1C[C@H]2CN(CC[C@H](NC(=O)C3CCCC3)c3ccccc3)C[C@H]2C1 | Papp A→B [1]: 4 ×10⁻⁶ cm/s; Ratio [8]: 5; bioavailability [3]: 2.7%; clearance [5]: 134 mL/min/kg; AUC [6]: 31 ng·h/mL |
| 15 | – | – | 132 | CC(=O)N[C@@H](CCN1C[C@@H]2CN(C(=O)c3c(C)cccc3C)C[C@@H]2C1)c1ccccc1 | – |
| 11 | – | – | 100 | Cc1cccc(C)c1C(=O)N1C[C@H]2CN(CC[C@H](NC(=O)C(C)C)c3ccccc3)C[C@H]2C1 | – |
| 3 | – | – | 30 | Cc1cccc(C)c1C(=O)N1C[C@H]2CN(CC[C@H](NC(=O)C3CCCCC3)c3ccccc3)C[C@H]2C1 | – |
| 4 | – | – | 9 | Cc1cccc(C)c1C(=O)N1C[C@H]2CN(CC[C@H](NC(=O)C3CCC(F)(F)CC3)c3ccccc3)C[C@H]2C1 | – |
| 8 | – | – | 124 | Cc1cccc(C)c1C(=O)N1C[C@H]2CN(CC[C@H](NC(=O)c3ccccc3)c3ccccc3)C[C@H]2C1 | – |
| 7 | – | – | 39 | Cc1cccc(C)c1C(=O)N1C[C@H]2CN(CC[C@H](NC(=O)C3CCC3)c3ccccc3)C[C@H]2C1 | – |
| 7 | 67 | 89 | – | Cc1ccnc(C)c1C(=O)N1C[C@H]2CN(CC[C@H](NC(=O)C3CCCC3)c3ccccc3)C[C@H]2C1 | Papp A→B [1]: 4 ×10⁻⁶ cm/s; bioavailability [3]: 6.4%; clearance [5]: 151 mL/min/kg; AUC [6]: 65 ng·h/mL |
| 44 | 6 | 12 | 19 | Cc1cc[n+]([O-])c(C)c1C(=O)N1C[C@H]2CN(CC[C@H](NC(=O)C3CCCC3)c3ccccc3)C[C@H]2C1 | Papp A→B [1]: 0.1 ×10⁻⁶ cm/s; Ratio [8]: 300 |
| 14 | 389 | – | 92 | O=C(N[C@@H](CCN1C[C@@H]2CN(C(=O)c3c(Cl)cccc3Cl)C[C@@H]2C1)c1ccccc1)C1CCCC1 | – |
| 6 | 236 | 517 | 3 | Cc1cc(F)cc(C)c1C(=O)N1C[C@H]2CN(CC[C@H](NC(=O)C3CCCC3)c3ccccc3)C[C@H]2C1 | – |
| 26 | 241 | 236 | 0.4 | COc1cc(C)c(C(=O)N2C[C@H]3CN(CC[C@H](NC(=O)C4CCCC4)c4ccccc4)C[C@H]3C2)c(C)c1 | Papp A→B [1]: 33 ×10⁻⁶ cm/s; Ratio [8]: 2 |
| 18 | – | – | 85 | Cc1cccc(C)c1C(=O)N1C[C@H]2CN(CC[C@H](NC(=O)c3ccoc3)c3ccccc3)C[C@H]2C1 | – |
| 15 | – | – | 101 | Cc1cccc(C)c1C(=O)N1C[C@H]2CN(CC[C@H](NC(=O)C3CCOC3)c3ccccc3)C[C@H]2C1 (some centres undefined) | – |
